Experimental data as given in ChEMBL document CHEMBL4680104, “Structure-Based Optimization of Small-Molecule Inhibitors for the β-Catenin/B-Cell Lymphoma 9 Protein-Protein Interaction” (J Med Chem, 2018).
The source made the active and inactive calls. No cut-off for these calls is given here.

What was measured:
[1] = target: T1, beta-catenin-B-cell lymphoma 9 protein complex (Homo sapiens, UniProt P35222); test: Inhibition of protein interaction between C-terminal 6x-histidine tagged full-length beta-catenin (1 to 781 residues) (unknown origin)/N-terminal biotinylated human BCL9 ( 350 to 375 residues) incubated for 1 hr by Alpha-screen competitive inhibition assay; type: protein-complex assay
T1 sequence (P35222 whole entry): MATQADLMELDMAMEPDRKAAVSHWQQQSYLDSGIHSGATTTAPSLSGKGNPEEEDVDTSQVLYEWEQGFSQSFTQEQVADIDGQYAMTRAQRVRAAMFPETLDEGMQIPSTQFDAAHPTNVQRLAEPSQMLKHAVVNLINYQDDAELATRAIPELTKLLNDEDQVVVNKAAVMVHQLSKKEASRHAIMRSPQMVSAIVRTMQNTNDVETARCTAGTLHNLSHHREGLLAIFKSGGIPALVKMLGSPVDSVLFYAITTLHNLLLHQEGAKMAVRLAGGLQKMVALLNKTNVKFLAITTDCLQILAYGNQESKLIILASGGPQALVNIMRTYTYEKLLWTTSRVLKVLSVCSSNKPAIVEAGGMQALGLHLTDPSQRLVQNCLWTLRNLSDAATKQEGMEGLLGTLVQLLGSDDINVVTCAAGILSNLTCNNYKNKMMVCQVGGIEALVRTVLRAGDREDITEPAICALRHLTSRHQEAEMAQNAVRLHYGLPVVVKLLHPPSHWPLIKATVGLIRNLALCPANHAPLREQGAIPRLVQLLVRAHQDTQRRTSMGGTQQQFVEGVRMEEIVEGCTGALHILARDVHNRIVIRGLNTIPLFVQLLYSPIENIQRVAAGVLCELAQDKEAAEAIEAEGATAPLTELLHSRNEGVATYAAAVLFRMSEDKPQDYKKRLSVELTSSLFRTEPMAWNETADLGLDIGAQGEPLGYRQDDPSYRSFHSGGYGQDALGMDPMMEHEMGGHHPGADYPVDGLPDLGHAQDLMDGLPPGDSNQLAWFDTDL
T1 sequence (O00512 whole entry): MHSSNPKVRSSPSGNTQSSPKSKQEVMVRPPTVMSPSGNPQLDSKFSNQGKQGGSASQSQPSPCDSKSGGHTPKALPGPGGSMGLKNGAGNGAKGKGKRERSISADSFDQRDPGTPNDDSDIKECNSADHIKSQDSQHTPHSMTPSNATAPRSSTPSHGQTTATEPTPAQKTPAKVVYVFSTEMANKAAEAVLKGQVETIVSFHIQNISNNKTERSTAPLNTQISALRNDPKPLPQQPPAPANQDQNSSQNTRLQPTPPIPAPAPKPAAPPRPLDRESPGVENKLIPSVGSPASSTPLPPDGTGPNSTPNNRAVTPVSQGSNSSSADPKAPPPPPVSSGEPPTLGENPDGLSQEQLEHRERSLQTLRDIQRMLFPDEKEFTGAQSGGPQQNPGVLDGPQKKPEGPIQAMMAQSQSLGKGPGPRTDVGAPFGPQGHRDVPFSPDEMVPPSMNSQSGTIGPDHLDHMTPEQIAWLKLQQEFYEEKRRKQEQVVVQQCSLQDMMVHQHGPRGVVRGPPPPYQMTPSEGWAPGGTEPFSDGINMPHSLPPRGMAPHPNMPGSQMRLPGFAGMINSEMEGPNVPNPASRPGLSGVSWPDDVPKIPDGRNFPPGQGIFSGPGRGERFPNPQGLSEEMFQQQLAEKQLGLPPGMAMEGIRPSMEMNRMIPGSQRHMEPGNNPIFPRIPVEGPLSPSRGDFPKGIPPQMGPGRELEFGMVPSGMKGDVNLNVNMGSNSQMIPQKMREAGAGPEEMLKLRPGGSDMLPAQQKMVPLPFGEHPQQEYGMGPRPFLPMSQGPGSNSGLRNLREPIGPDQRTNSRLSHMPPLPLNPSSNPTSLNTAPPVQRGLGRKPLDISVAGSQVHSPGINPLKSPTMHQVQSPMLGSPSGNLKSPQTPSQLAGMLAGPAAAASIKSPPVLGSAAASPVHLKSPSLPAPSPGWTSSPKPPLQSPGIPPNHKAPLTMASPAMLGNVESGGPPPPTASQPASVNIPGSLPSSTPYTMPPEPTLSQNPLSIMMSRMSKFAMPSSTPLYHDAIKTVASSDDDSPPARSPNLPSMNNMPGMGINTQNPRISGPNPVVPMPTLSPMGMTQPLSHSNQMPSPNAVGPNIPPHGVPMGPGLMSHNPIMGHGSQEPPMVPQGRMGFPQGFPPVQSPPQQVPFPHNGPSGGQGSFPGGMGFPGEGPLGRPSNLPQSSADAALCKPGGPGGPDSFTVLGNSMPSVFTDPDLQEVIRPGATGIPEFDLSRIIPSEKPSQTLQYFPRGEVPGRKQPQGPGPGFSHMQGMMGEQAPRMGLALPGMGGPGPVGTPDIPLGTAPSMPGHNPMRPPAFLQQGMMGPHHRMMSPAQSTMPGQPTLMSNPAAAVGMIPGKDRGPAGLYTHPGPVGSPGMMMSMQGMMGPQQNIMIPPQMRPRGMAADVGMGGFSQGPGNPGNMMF
Method in brief: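 Full-length β-catenin (residues 1–781) with a C-terminal His6 tag was expressed in E. coli BL21(DE3) after IPTG induction at 20 °C. It was purified by Ni-NTA, anion-exchange and size-exclusion chromatography. For the assay, 40 nM β-catenin was preincubated for 30 min at 4 °C with 5 nM biotinylated BCL9 or 10 nM biotinylated E-cadherin. Inhibitor was then added for 1 h at 4 °C, followed by 10 μg/mL donor and acceptor beads for 1 h at 4 °C. IC50 was obtained by nonlinear fit and converted to Ki by the Nikolovska-Coleska method. Triplicate, mean ± SD.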

[2] = target: T1, beta-catenin-B-cell lymphoma 9 protein complex; test: Inhibition of protein interaction between beta-catenin (unknown origin)/BCL9 in human SW480 cells transfected with beta-catenin assessed as reduction in Wnt/beta-catenin transactivation incubated for 24 hrs by Wnt-responsive TOP-Flash luciferase reporter assay; type: cell-based
[3] = target: beta-catenin-B-cell lymphoma 9 protein complex (Homo sapiens) (UniProt P35222+O00512); test: Inhibition of protein interaction between beta-catenin (unknown origin)/BCL9 in HEK293 cells transfected with beta-catenin assessed as reduction in Wnt/beta-catenin transactivation incubated for 24 hrs by Wnt-responsive FOP-Flash luciferase reporter assay; type: cell-based
Method in brief: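 HEK293 cells were cotransfected using FuGENE6 with 45 ng TOPFlash or FOPFlash reporter, 135 ng pcDNA3.1-β-catenin and 20 ng pCMV-RL normalization reporter. After 24 h in DMEM with 10% FBS at 37 °C, inhibitors or DMSO were added for 24 h. Reporter activity was read with a dual luciferase system, normalized, and compared with DMSO-treated cells. Triplicate.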

[4] = system: MDA-MB-231; test: Cytotoxicity in human MDA-MB-231 cells assessed as reduction in cell viability incubated for 72 hrs by MTS assay; type: functional, cell-based; details: MDA-MB-231, 72 h
Method in brief: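 Triple-negative breast cancer line seeded at 5 × 10^3 cells/well, held overnight at 37 °C, then exposed to inhibitor over a concentration range for 72 h. Viability read out with a fresh 1:19 mix of PMS (0.92 mg/mL) and MTS (2 mg/mL), incubated 3 h at 37 °C, A490 measured.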

Compound: Cl.Cl.O=C(Nc1ccc(O[C@H]2CCNC2)c(-c2ccc(F)cc2)c1)c1ccc(O[C@H]2CCNC2)c(-c2ccc3ccsc3c2)c1
- Ki [1]: 1.3 µM
- IC50 [2]: 1.2 µM
- inhibition [3]: Active
- IC50 [4]: 2.8 µM

Compound: Cl.Cl.O=C(Nc1ccc(O[C@H]2CCNC2)c(-c2ccc(F)cc2)c1)c1ccc(O[C@H]2CCNC2)c(-c2ccc3cc(F)ccc3c2)c1
- Ki [1]: 1.3 µM
- IC50 [2]: 12 µM
- inhibition [3]: Active
- IC50 [4]: 2.1 µM

Compound: Cl.Cl.O=C(Nc1ccc(O[C@H]2CCNC2)c(-c2ccc(F)cc2)c1)c1ccc(O[C@H]2CCNC2)c(C2CCC(C(F)(F)F)CC2)c1 (stereo partly specified)
- Ki [1]: 4.2 µM
- IC50 [2]: 10 µM
- inhibition [3]: Active
- IC50 [4]: 2.3 µM

Compound: Cl.Cl.O=C(Nc1ccc(O[C@H]2CCNC2)c(-c2ccc(F)cc2)c1)c1cnc(O[C@H]2CCNC2)c(-c2ccc(F)c(F)c2)c1
- Ki [1]: 8.7 µM
- IC50 [2]: 5.9 µM
- inhibition [3]: Active
- IC50 [4]: 3.6 µM

Compound: Cl.Cl.O=C(Nc1ccc(O[C@H]2CCNC2)c(-c2ccc(F)cc2)c1)c1ccc(O[C@H]2CCNC2)c(-c2ccc(F)c(F)c2)c1
- Ki [1]: 2.1 µM
- IC50 [2]: 2.9 µM
- inhibition [3]: Active

Compound: Cl.Cl.O=C(Nc1ccc(O[C@@H]2CCNC2)c(-c2cccc(-c3nn[nH]n3)c2)c1)c1ccc(O[C@H]2CCNC2)c(-c2ccc(F)c(F)c2)c1
- IC50 [2]: 25 µM
- inhibition [3]: inactive
- IC50 [4]: 73 µM

Compound: Cc1cc(F)ccc1-c1cc(NC(=O)c2ccc(O[C@H]3CCNC3)c(-c3ccc(F)c(F)c3)c2)ccc1O[C@H]1CCNC1.Cl.Cl
- Ki [1]: 3.5 µM
- IC50 [2]: 2 µM
- inhibition [3]: Active
- IC50 [4]: 4.1 µM
